The source made the active and inactive calls. Unless noted, the rule behind the calls is not given here.
What was measured:
[1] = target: T1, tRNA (guanine-N(1)-)-methyltransferase (Pseudomonas aeruginosa (strain ATCC 15692 / DSM 22644 / CIP 104116 / JCM14847 / LMG 12228 / 1C / PRS 101 / PAO1)) (UniProt Q9HXQ1); experiment: Binding affinity to Pseudomonas aeruginosa tRNA (guanine(37)-N1)-methyltransferase (Leu5 to Asp25 residues) expressed in Escherichia coli BL21 (DE3) Rosetta T1R cells assessed as thermal stabilization of protein by measuring change in melting temperature at 0.1 mM by SYPRO orange based thermal shift assay
T1 sequence (whole entry): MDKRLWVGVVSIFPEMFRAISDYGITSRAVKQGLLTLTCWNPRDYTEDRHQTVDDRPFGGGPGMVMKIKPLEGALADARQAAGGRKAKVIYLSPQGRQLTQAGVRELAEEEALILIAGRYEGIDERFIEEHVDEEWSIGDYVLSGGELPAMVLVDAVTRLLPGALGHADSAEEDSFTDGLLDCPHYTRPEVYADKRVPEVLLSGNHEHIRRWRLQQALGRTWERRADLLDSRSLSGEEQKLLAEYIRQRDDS
Procedure, shortened: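 Thermal shift: 4 μM TrmD with 5× SYPRO Orange and ligand in 50 mM Tris-HCl pH 8, 150 mM NaCl, 1 mM MgCl2, 1 mM DTT, 0.05% Tween-20. Buffer-only control. Heated from 25 to 95 °C in a real-time PCR instrument, and Tm taken as the unfolding midpoint. Ligand levels: SAH 2 mM, inhibitors 0.1 mM.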

[2] = target: T1, tRNA (guanine-N(1)-)-methyltransferase (Pseudomonas aeruginosa (strain ATCC 15692 / DSM 22644 / CIP 104116 / JCM14847 / LMG 12228 / 1C / PRS 101 / PAO1)); experiment: Inhibition of Pseudomonas aeruginosa tRNA (guanine(37)-N1)-methyltransferase (Leu5 to Asp25 residues) expressed in Escherichia coli BL21 (DE3) Rosetta T1R cells assessed as reduction in S-adenosyl-L-homocysteine production up to 50 uM preincubated for 15 mins followed by 1.5 uM of tRNALeu(CAG) substrate and SAM addition and measured after 45 mins by MTase-Glo assay
Procedure, shortened: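 MTase-Glo luminescence assay. 8 nM TrmD preincubated 15 min at ambient temperature with serially diluted inhibitor (0–500 μM) in 50 mM Tris-HCl pH 8.0, 80 mM NaCl, 1 mM MgCl2, 0.5 mM DTT, 0.01% Triton X-100. Reaction with 2 μM SAM and tRNALeu(CAG), 45 min at 37 °C. Detection 30 min in the dark, SAH read against a standard curve. IC50 by nonlinear regression. Two independent experiments in duplicate.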

Erythrocyte = experiment: Hemolytic activity in human RBC at 100 uM measured after 1 hr; type: ADME, cell-based
Procedure, shortened: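 Fresh human RBCs were PBS-washed and resuspended to OD600 24, then mixed 1:1 by volume with compound serially diluted in PBS. Incubated 1 h at 37 °C without shaking and centrifuged at 1000g for 15 min. Triton X-100 served as positive control. Run in triplicate.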

SMILES | ΔTm [1] [°C] | inhibition [2] | Activity (Erythrocyte)
CCCOc1ncnc2scc(C(=O)NCc3ccc(CNCc4ccccc4)cc3)c12 | 1 to 2 | inactive | Non-Toxic
CCCOc1ncnc2scc(C(=O)NCc3ccc(CN4CCOCC4)cc3)c12 | 1 to 2 | inactive | Non-Toxic
COc1ncnc2scc(C(=O)NCc3ccc(CN4CCOCC4)cc3)c12 | 1 to 2 | inactive | Non-Toxic
CCCCCCCCNCc1ccc(CNC(=O)c2csc3ncnc(OC)c23)cc1 | 1 to 2 | inactive | Non-Toxic
COc1ncnc2scc(C(=O)NCc3ccc(CNCc4ccccc4)cc3)c12 | 1 to 2 | inactive | Non-Toxic
CCCCCCCCNCc1ccc(CNC(=O)c2csc3ncnc(OCCC)c23)cc1 | 1 to 2 | inactive | –

— ChEMBL document CHEMBL4373727, “Thienopyrimidinone Derivatives That Inhibit Bacterial tRNA (Guanine37-N1)-Methyltransferase (TrmD) by Restructuring the Active Site with a Tyrosine-Flipping Mechanism” (J Med Chem, 2019)
